Assay: Inhibition of mouse full length GST-tagged BRAF V600E mutant-mediated Mek1 phosphorylation preincubated for 1 hr prior to substrate addition measured after 25 mins by PAGE analysis
Settings: not given

SMILES | IC50 [µM] | pIC50
COc1ccc(C2=NN(C(=O)c3cncc(Br)c3)C(c3ccc(OC)cc3)C2)cc1 (stereo not drawn) | 4.58 | 5.339
COc1ccc(C2=NN(C(=O)c3ccc(Cl)nc3)C(c3ccc(OC)cc3)C2)cc1 (stereo not drawn) | 7.56 | 5.121
COc1ccc(C2=NN(C(=O)c3ccc(C)nc3Cl)C(c3ccc(OC)cc3)C2)cc1 (stereo not drawn) | 5.14 | 5.289
COc1ccc(C2=NN(C(=O)c3cccnc3Cl)C(c3ccc(OC)cc3)C2)cc1 (stereo not drawn) | 6.14 | 5.212
COc1ccc(C2=NN(C(=O)c3ccc(C)nc3)C(c3ccc(OC)cc3)C2)cc1 (stereo not drawn) | 3.42 | 5.466
COc1ccc(C2=NN(C(=O)c3cncc(Br)c3)C(c3ccc(Cl)cc3)C2)cc1 (stereo not drawn) | 0.38 | 6.42
COc1ccc(C2=NN(C(=O)c3ccc(Cl)nc3)C(c3ccc(Cl)cc3)C2)cc1 (stereo not drawn) | 0.51 | 6.292
COc1ccc(C2=NN(C(=O)c3ccc(C)nc3Cl)C(c3ccc(Cl)cc3)C2)cc1 (stereo not drawn) | 0.58 | 6.237
COc1ccc(C2=NN(C(=O)c3cccnc3Cl)C(c3ccc(Cl)cc3)C2)cc1 (stereo not drawn) | 0.47 | 6.328
COc1ccc(C2=NN(C(=O)c3ccc(C)nc3)C(c3ccc(Cl)cc3)C2)cc1 (stereo not drawn) | 0.2 | 6.796
COc1ccc(C2=NN(C(=O)c3cncc(Br)c3)C(c3ccc(Br)cc3)C2)cc1 (stereo not drawn) | 3.51 | 5.455
COc1ccc(C2=NN(C(=O)c3ccc(Cl)nc3)C(c3ccc(Br)cc3)C2)cc1 (stereo not drawn) | 6.89 | 5.162
COc1ccc(C2=NN(C(=O)c3ccc(C)nc3Cl)C(c3ccc(Br)cc3)C2)cc1 (stereo not drawn) | 6.76 | 5.17
COc1ccc(C2=NN(C(=O)c3cccnc3Cl)C(c3ccc(Br)cc3)C2)cc1 (stereo not drawn) | 5.57 | 5.254
COc1ccc(C2=NN(C(=O)c3ccc(C)nc3)C(c3ccc(Br)cc3)C2)cc1 (stereo not drawn) | 4.23 | 5.373
COc1ccc(C2=NN(C(=O)c3cncc(Br)c3)C(c3ccc(OCc4ccccc4)cc3)C2)cc1 (stereo not drawn) | 4.27 | 5.272
COc1ccc(C2=NN(C(=O)c3ccc(Cl)nc3)C(c3ccc(OCc4ccccc4)cc3)C2)cc1 (stereo not drawn) | 6.78 | 5.369
COc1ccc(C2=NN(C(=O)c3ccc(C)nc3Cl)C(c3ccc(OCc4ccccc4)cc3)C2)cc1 (stereo not drawn) | 3.01 | 5.521

SMILES | IC50 [µM] | pIC50
COc1ccc(C2=NN(C(=O)c3cccnc3Cl)C(c3ccc(OCc4ccccc4)cc3)C2)cc1 (stereo not drawn) | 6.49 | 5.188
COc1ccc(C2=NN(C(=O)c3ccc(C)nc3)C(c3ccc(OCc4ccccc4)cc3)C2)cc1 (stereo not drawn) | 1.63 | 5.788
O=C(c1cncc(Br)c1)N1N=C(c2ccc(Cl)cc2)CC1c1ccc(OCc2ccccc2)cc1 (stereo not drawn) | 7.61 | 5.119
O=C(c1ccc(Cl)nc1)N1N=C(c2ccc(Cl)cc2)CC1c1ccc(OCc2ccccc2)cc1 (stereo not drawn) | 16.4 | 4.784
Cc1ccc(C(=O)N2N=C(c3ccc(Cl)cc3)CC2c2ccc(OCc3ccccc3)cc2)c(Cl)n1 (stereo not drawn) | 12.9 | 4.89
O=C(c1cccnc1Cl)N1N=C(c2ccc(Cl)cc2)CC1c1ccc(OCc2ccccc2)cc1 (stereo not drawn) | 4.42 | 5.355
Cc1ccc(C(=O)N2N=C(c3ccc(Cl)cc3)CC2c2ccc(OCc3ccccc3)cc2)cn1 (stereo not drawn) | 7.02 | 5.154
O=C(c1cncc(Br)c1)N1N=C(c2ccc(Cl)cc2)CC1c1ccc(Cl)cc1 (stereo not drawn) | 4.77 | 5.321
O=C(c1ccc(Cl)nc1)N1N=C(c2ccc(Cl)cc2)CC1c1ccc(Cl)cc1 (stereo not drawn) | 7.16 | 5.145
Cc1ccc(C(=O)N2N=C(c3ccc(Cl)cc3)CC2c2ccc(Cl)cc2)c(Cl)n1 (stereo not drawn) | 7.77 | 5.11
O=C(c1cccnc1Cl)N1N=C(c2ccc(Cl)cc2)CC1c1ccc(Cl)cc1 (stereo not drawn) | 2.12 | 5.672
Cc1ccc(C(=O)N2N=C(c3ccc(Cl)cc3)CC2c2ccc(Cl)cc2)cn1 (stereo not drawn) | 3.58 | 5.446
O=C(c1cncc(Br)c1)N1N=C(c2ccc(Cl)cc2)CC1c1ccc(Br)cc1 (stereo not drawn) | 7.82 | 5.107
O=C(c1ccc(Cl)nc1)N1N=C(c2ccc(Cl)cc2)CC1c1ccc(Br)cc1 (stereo not drawn) | 7.34 | 5.134
Cc1ccc(C(=O)N2N=C(c3ccc(Cl)cc3)CC2c2ccc(Br)cc2)c(Cl)n1 (stereo not drawn) | 7.35 | 5.134
O=C(c1cccnc1Cl)N1N=C(c2ccc(Cl)cc2)CC1c1ccc(Br)cc1 (stereo not drawn) | 8.67 | 5.062
Cc1ccc(C(=O)N2N=C(c3ccc(Cl)cc3)CC2c2ccc(Br)cc2)cn1 (stereo not drawn) | 7.05 | 5.152
CNC(=O)c1cc(Oc2ccc(NC(=O)Nc3ccc(Cl)c(C(F)(F)F)c3)cc2)ccn1 [SORAFENIB] | 0.06 | –

Assay: Antiproliferative activity against human WM266.4 cells after 24 hrs by MTT assay
Format: functional
Settings: WM 266-4, 24 h
How it was run: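 WM266.5 (so in the source) melanoma cells in DMEM/10% FBS, 37 °C, 5% CO2; seeded 1000 cells/well and left 24 h to reattach. DMSO stocks (20 mM) serially diluted in medium to final 100 µM–0.005 µM. Exposure 24 h at 37 °C. Viability by MTT reduction, absorbance at 590 nm; GI50 calculated.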

SMILES | GI50 [µM]
COc1ccc(C2=NN(C(=O)c3cncc(Br)c3)C(c3ccc(OC)cc3)C2)cc1 (stereo not drawn) | 7.56
COc1ccc(C2=NN(C(=O)c3ccc(Cl)nc3)C(c3ccc(OC)cc3)C2)cc1 (stereo not drawn) | 6.45
COc1ccc(C2=NN(C(=O)c3ccc(C)nc3Cl)C(c3ccc(OC)cc3)C2)cc1 (stereo not drawn) | 5.74
COc1ccc(C2=NN(C(=O)c3cccnc3Cl)C(c3ccc(OC)cc3)C2)cc1 (stereo not drawn) | 4.35
COc1ccc(C2=NN(C(=O)c3ccc(C)nc3)C(c3ccc(OC)cc3)C2)cc1 (stereo not drawn) | 4.93
COc1ccc(C2=NN(C(=O)c3cncc(Br)c3)C(c3ccc(Cl)cc3)C2)cc1 (stereo not drawn) | 1.29
COc1ccc(C2=NN(C(=O)c3ccc(Cl)nc3)C(c3ccc(Cl)cc3)C2)cc1 (stereo not drawn) | 1.45
COc1ccc(C2=NN(C(=O)c3ccc(C)nc3Cl)C(c3ccc(Cl)cc3)C2)cc1 (stereo not drawn) | 1.44
COc1ccc(C2=NN(C(=O)c3cccnc3Cl)C(c3ccc(Cl)cc3)C2)cc1 (stereo not drawn) | 0.78
COc1ccc(C2=NN(C(=O)c3ccc(C)nc3)C(c3ccc(Cl)cc3)C2)cc1 (stereo not drawn) | 0.89
COc1ccc(C2=NN(C(=O)c3cncc(Br)c3)C(c3ccc(Br)cc3)C2)cc1 (stereo not drawn) | 5.63
COc1ccc(C2=NN(C(=O)c3ccc(Cl)nc3)C(c3ccc(Br)cc3)C2)cc1 (stereo not drawn) | 7.13
COc1ccc(C2=NN(C(=O)c3ccc(C)nc3Cl)C(c3ccc(Br)cc3)C2)cc1 (stereo not drawn) | 8.47
COc1ccc(C2=NN(C(=O)c3cccnc3Cl)C(c3ccc(Br)cc3)C2)cc1 (stereo not drawn) | 3.05
COc1ccc(C2=NN(C(=O)c3ccc(C)nc3)C(c3ccc(Br)cc3)C2)cc1 (stereo not drawn) | 4.28
COc1ccc(C2=NN(C(=O)c3cncc(Br)c3)C(c3ccc(OCc4ccccc4)cc3)C2)cc1 (stereo not drawn) | 6.24
COc1ccc(C2=NN(C(=O)c3ccc(Cl)nc3)C(c3ccc(OCc4ccccc4)cc3)C2)cc1 (stereo not drawn) | 10.6
COc1ccc(C2=NN(C(=O)c3ccc(C)nc3Cl)C(c3ccc(OCc4ccccc4)cc3)C2)cc1 (stereo not drawn) | 10.5

SMILES | GI50 [µM]
COc1ccc(C2=NN(C(=O)c3cccnc3Cl)C(c3ccc(OCc4ccccc4)cc3)C2)cc1 (stereo not drawn) | 9.15
COc1ccc(C2=NN(C(=O)c3ccc(C)nc3)C(c3ccc(OCc4ccccc4)cc3)C2)cc1 (stereo not drawn) | 7.95
O=C(c1cncc(Br)c1)N1N=C(c2ccc(Cl)cc2)CC1c1ccc(OCc2ccccc2)cc1 (stereo not drawn) | 8.13
O=C(c1ccc(Cl)nc1)N1N=C(c2ccc(Cl)cc2)CC1c1ccc(OCc2ccccc2)cc1 (stereo not drawn) | 13.2
Cc1ccc(C(=O)N2N=C(c3ccc(Cl)cc3)CC2c2ccc(OCc3ccccc3)cc2)c(Cl)n1 (stereo not drawn) | 11.4
O=C(c1cccnc1Cl)N1N=C(c2ccc(Cl)cc2)CC1c1ccc(OCc2ccccc2)cc1 (stereo not drawn) | 7.71
Cc1ccc(C(=O)N2N=C(c3ccc(Cl)cc3)CC2c2ccc(OCc3ccccc3)cc2)cn1 (stereo not drawn) | 9.2
O=C(c1cncc(Br)c1)N1N=C(c2ccc(Cl)cc2)CC1c1ccc(Cl)cc1 (stereo not drawn) | 6.09
O=C(c1ccc(Cl)nc1)N1N=C(c2ccc(Cl)cc2)CC1c1ccc(Cl)cc1 (stereo not drawn) | 9.89
Cc1ccc(C(=O)N2N=C(c3ccc(Cl)cc3)CC2c2ccc(Cl)cc2)c(Cl)n1 (stereo not drawn) | 8.87
O=C(c1cccnc1Cl)N1N=C(c2ccc(Cl)cc2)CC1c1ccc(Cl)cc1 (stereo not drawn) | 3.58
Cc1ccc(C(=O)N2N=C(c3ccc(Cl)cc3)CC2c2ccc(Cl)cc2)cn1 (stereo not drawn) | 3.79
O=C(c1cncc(Br)c1)N1N=C(c2ccc(Cl)cc2)CC1c1ccc(Br)cc1 (stereo not drawn) | 8.01
O=C(c1ccc(Cl)nc1)N1N=C(c2ccc(Cl)cc2)CC1c1ccc(Br)cc1 (stereo not drawn) | 9.87
Cc1ccc(C(=O)N2N=C(c3ccc(Cl)cc3)CC2c2ccc(Br)cc2)c(Cl)n1 (stereo not drawn) | 10.8
O=C(c1cccnc1Cl)N1N=C(c2ccc(Cl)cc2)CC1c1ccc(Br)cc1 (stereo not drawn) | 7.45
Cc1ccc(C(=O)N2N=C(c3ccc(Cl)cc3)CC2c2ccc(Br)cc2)cn1 (stereo not drawn) | 7.65
CNC(=O)c1cc(Oc2ccc(NC(=O)Nc3ccc(Cl)c(C(F)(F)F)c3)cc2)ccn1 [SORAFENIB] | 8.12

Assay: Acute oral toxicity in po dosed rat after 14 days
Format: organism-based
Settings: in vivo
How it was run: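 Single 5000 mg/kg dose given by oral gavage to ten healthy rats. Mortality, gross toxicity signs and behavioural changes were checked at least once daily for 14 days. Body weights were taken before dosing and on days 7 and 14.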

SMILES | LD50 at 336 h [mg/kg]
COc1ccc(C2=NN(C(=O)c3ccc(C)nc3)C(c3ccc(Cl)cc3)C2)cc1 (stereo not drawn) | > 5000

Source: ChEMBL document CHEMBL2034910, “Synthesis, biological evaluation and 3D-QSAR studies of novel 4,5-dihydro-1H-pyrazole niacinamide derivatives as BRAF inhibitors” (Bioorg Med Chem, 2012)
